Read-outs that look alike come from different tables or passages of the source.
Assays:
Sirt2 [1] = biological target: T1, Sirt2 (Homo sapiens, UniProt Q8IXJ6); conditions: read-out: In vitro Sirt2 activity assay IC50; cited from earlier work
T1 sequence (Q8IXJ6 56-356): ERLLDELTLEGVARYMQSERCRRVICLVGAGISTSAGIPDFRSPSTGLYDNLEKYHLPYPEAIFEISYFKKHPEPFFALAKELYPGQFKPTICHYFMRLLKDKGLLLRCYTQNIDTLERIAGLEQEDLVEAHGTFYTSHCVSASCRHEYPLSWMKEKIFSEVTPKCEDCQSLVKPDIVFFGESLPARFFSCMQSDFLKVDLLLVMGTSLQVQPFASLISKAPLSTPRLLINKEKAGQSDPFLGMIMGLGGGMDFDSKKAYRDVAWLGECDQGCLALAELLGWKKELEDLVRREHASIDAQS

[2] = biological target: T2, N-terminally labelled Nluc-Sirt2 fusion protein (Homo sapiens, UniProt Q8IXJ6); assay: NanoBRET assay, N-terminal Nluc-Sirt2 fusion in HEK293T cells
T2 sequence (Q8IXJ6 50-356): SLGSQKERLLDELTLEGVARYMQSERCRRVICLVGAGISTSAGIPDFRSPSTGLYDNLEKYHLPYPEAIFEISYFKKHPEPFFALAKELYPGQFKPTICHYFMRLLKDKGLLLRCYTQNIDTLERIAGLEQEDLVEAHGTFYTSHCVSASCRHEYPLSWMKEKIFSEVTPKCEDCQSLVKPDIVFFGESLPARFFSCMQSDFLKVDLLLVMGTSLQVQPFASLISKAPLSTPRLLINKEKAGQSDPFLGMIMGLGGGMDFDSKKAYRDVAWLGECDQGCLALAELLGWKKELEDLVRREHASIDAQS

Sirt1_134-747 = biological target: T3, Sirt1_134-747 (Homo sapiens, UniProt Q96EB6); assay: Sirtuin deacetylation activity assay; format: biochemical
T3 sequence (Q96EB6 134-747): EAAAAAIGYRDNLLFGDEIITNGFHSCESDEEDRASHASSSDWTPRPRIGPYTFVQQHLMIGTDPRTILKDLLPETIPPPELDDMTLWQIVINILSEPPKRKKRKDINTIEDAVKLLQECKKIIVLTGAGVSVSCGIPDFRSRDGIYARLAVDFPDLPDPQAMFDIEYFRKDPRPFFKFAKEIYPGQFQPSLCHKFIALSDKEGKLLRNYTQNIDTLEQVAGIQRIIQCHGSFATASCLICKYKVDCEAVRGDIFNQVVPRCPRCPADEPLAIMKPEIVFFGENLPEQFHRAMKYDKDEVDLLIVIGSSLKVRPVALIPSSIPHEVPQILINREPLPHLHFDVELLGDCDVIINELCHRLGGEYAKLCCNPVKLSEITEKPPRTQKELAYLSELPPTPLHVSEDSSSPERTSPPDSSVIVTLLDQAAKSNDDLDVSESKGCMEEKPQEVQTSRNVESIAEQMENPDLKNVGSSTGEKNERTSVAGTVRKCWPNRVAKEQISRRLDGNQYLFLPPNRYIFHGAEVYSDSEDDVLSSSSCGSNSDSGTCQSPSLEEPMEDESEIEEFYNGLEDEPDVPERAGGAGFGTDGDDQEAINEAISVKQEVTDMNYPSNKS

Sirt2_56-356 [3] = biological target: T4, Sirt2_56-356 (Homo sapiens, UniProt Q8IXJ6); assay: Sirtuin deacetylation activity assay; format: biochemical
T4 sequence (Q8IXJ6 56-356): T1 sequence (Q8IXJ6 56-356)

Sirt2_56-356 [4] = biological target: T4, Sirt2_56-356; assay: Sirt2 demyristoylation activity assay; format: biochemical
Sirt3_118-395 = biological target: T5, Sirt3_118-395 (Homo sapiens, UniProt Q9NTG7); assay: Sirtuin deacetylation activity assay; format: biochemical
T5 sequence (Q9NTG7 118-395): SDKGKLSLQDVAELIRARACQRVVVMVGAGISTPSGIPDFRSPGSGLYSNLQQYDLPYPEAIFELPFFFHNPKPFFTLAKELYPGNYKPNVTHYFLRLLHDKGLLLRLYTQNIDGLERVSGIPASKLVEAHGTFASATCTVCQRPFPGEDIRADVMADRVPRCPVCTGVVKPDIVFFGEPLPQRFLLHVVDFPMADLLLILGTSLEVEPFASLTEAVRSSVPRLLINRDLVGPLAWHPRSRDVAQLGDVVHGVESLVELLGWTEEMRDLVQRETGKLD

human recombinant HDAC1 = human recombinant HDAC1 (Homo sapiens, UniProt Q13547); assay: HDAC1 activity assay; format: biochemical
Outline: (§1)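 Enzyme was incubated with serially diluted test compound in DMSO and ZMAL (added from a 126 μM solution) for 90 min at 37 °C. Stop solution (33 μM trichostatin A, 6 mg/mL trypsin) was added, followed by 30 min at 37 °C. Fluorescence read at Ex 390 / Em 460 nm.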

human recombinant HDAC6 = biological target: T6, human recombinant HDAC6 (Homo sapiens, UniProt Q9UBN7); assay: HDAC6 activity assay; format: biochemical
T6 sequence (Q9UBN7 1-1215): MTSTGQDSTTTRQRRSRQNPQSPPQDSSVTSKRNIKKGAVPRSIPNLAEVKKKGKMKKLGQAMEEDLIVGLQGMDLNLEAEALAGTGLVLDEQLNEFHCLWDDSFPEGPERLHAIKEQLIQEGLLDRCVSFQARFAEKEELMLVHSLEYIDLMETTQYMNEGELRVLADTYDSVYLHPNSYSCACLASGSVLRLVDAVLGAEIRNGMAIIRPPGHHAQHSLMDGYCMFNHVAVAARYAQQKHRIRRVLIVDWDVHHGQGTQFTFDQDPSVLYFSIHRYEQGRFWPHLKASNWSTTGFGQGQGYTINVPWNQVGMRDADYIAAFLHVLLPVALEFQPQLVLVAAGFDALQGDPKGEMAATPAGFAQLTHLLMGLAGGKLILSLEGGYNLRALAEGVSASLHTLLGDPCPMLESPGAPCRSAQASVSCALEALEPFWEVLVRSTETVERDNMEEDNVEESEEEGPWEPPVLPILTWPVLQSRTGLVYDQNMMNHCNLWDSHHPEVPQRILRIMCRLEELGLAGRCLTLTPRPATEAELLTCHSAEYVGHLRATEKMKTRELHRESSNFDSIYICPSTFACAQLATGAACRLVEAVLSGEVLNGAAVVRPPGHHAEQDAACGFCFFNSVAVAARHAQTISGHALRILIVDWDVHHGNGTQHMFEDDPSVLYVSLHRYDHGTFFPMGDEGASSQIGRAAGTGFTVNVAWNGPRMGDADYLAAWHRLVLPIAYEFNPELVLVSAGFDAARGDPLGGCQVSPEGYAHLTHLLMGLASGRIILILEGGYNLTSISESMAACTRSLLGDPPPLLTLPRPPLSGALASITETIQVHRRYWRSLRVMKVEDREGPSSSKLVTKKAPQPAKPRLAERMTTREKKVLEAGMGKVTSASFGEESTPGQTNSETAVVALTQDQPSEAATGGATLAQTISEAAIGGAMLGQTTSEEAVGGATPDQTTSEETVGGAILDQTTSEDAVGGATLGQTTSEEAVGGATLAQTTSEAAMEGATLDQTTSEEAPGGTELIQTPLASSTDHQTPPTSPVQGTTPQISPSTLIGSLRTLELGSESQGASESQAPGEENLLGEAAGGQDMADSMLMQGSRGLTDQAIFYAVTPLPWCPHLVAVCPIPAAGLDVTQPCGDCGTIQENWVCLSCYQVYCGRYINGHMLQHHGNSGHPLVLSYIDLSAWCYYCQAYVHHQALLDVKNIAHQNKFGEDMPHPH
Outline: as §1

PC-3M-luc cells [5] = assay: Migration assay; format: cell-based, human
Sirt2_56-356 [6] = biological target: T4, Sirt2_56-356; assay: Fluorescence polarization assay; format: binding
[7] = test system: α-tubulin acetylation in PC-3M-luc cells; assay: Acetylation levels of α-tubulin by immunofluorescence; format: cell-based, human; conditions: 20 μM, 5 hours
Outline: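 PC-3M-luc cells were plated at 20 000 per well, incubated overnight at 37 °C and 5% CO2, then exposed to 20 μM test compound for 5 h. They were fixed in 4% PFA for 8–10 min at RT and extracted with PBS/0.1% Triton X-100. Blocking used PBS/0.1% Triton/5% FCS. […] Read-out was immunofluorescence microscopy.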

HGC-27 cells = assay: Cell viability assay; format: cell-based; conditions: Homo sapiens
Outline: (§2)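 MTS/PMS (20:1) viability assay. Cells were seeded at 2000 per well with test compound or vehicle (0.5% DMSO final) and incubated 72 or 120 h at 37 °C, 5% CO2. Absorbance was read 2–4 h after reagent addition. Media: HEK293T in DMEM with 10% FBS, 2 mM glutamine and 1% pen-strep; HGC-27 in DMEM:Ham's 12 (1:1) with 5% FCS.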

PC-3M-luc cells [8] = assay: Cell viability assay; format: cell-based, human; conditions: 3 days vs 5 days
HEK293T cells = assay: Cell viability assay; format: cell-based; conditions: Homo sapiens, HEK-293T
Outline: as §2

PC-3M-luc cells [9] = assay: Colony Forming Unit; format: cell-based, human
Outline: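 PC-3M-luc cells were grown in RPMI 1640 with 10% FBS, 2 mM glutamine and 1% pen-strep, then seeded at 250 cells per well. After 2–3 h, test compound or vehicle was added (0.5% DMSO final) and plates were incubated 7 days at 37 °C, 5% CO2. Cells were PBS-washed, fixed in 4% PFA for 20 min at RT and stained with 0.01% crystal violet for 30 min. Colonies were then counted.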

[10] = test system: c-Myc protein levels in PC-3M-luc cells; assay: Western blot of c-Myc protein levels; format: cell-based, human; conditions: 24 h
[11] = test system: KRas4a fatty acylation in HEK293T cells; assay: In cell inhibition of SIRT2 defatty-acylation of KRas-4a; format: cell-based, human; conditions: 25 μM
Sirt2 [12] = biological target: T1, Sirt2; assay: Determination of kinetic parameters for ZMAL and ZMML; format: biochemical; conditions: substrate of Sirt2; mean ± SD (n = 3)
[13] = tracer 13 2 μM, HEK293T, 2 h, mean ± SD
[14] = In vitro Sirt2 activity assay IC50, Table 2

human recombinant HDAC1, sequence (Q13547 whole entry): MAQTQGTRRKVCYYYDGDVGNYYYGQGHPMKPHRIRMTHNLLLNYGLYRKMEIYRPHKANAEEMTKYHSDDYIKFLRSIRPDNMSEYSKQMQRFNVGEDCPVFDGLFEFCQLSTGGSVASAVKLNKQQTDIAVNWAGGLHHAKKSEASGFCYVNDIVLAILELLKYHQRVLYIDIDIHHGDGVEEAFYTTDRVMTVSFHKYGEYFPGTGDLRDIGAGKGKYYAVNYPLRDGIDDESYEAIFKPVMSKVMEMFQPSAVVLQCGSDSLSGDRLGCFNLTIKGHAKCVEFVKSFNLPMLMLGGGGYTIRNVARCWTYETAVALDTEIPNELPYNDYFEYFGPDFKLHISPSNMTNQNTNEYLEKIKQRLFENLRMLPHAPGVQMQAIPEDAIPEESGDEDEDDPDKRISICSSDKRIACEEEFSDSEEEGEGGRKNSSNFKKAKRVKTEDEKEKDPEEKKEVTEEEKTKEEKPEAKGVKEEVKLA

SMILES | IC50 (Sirt1_134-747) | IC50 (Sirt3_118-395) | IC50 (human recombinant HDAC1) | IC50 (human recombinant HDAC6) | IC50 (Sirt2_56-356 [4]) | IC50 (Sirt2_56-356 [3]; [14]) | IC50 [2] | further results
O=C(NCc1cccnc1)c1ccc2c(c1)C1C3CCC(C3)C1C(c1ccccc1)N2 (stereo not drawn) [AEM2, reference compound] | – | – | – | – | – | – | – | IC50 (Sirt2 [1]): 3.8 µM; IC50 ([2]; read-out: NanoBRET assay IC50, tracer 13 2 μM, HEK293T, 2 h, mean ± SD): 5.2 ± 0.2 µM
COCCn1cc(COc2cccc(Cc3cnc(NC(=O)CSc4nc(-c5ccccc5)cc(-c5ccccc5)n4)s3)c2)nn1 [Compound 7] | > 100 µM | > 100 µM | > 100 µM | > 100 µM | > 100 µM | – | – | IC50 (Sirt2_56-356 [3]; Sirt2 Deacet. IC50, mean ± SD): 620 ± 72 µM; decreased potency compared to the positive control SirReal2 (Sirt2_56-356 [3]; Sirt2 deacetylation): more than 1000 fold; acetylation levels of α-tubulin [7]: Only weak effects; Sirt2 binding in the FP assay compared to SirReal2 (in words) (Sirt2_56-356 [6]): weaker binding; NanoBRET assay IC50 [2, 13]: did not detect cellular Sirt2 binding
Cc1ccc(Cn2cc(COc3cccc(Cc4cnc(NC(=O)CSc5nc(C)cc(C)n5)s4)c3)nn2)cc1 [Compound 9] | > 100 µM | > 100 µM | > 100 µM | > 100 µM | 2 ± 0.3 µM | 0.17 ± 0.02 µM | 0.4 ± 0.02 µM | –
Cc1cc(C)nc(SCC(=O)Nc2ncc(Cc3cccc(OCc4cn(Cc5ccc(OCCN6CCOCC6)cc5)nn4)c3)s2)n1 [Compound 12] | > 100 µM | > 100 µM | > 100 µM | > 100 µM | – | 0.12 ± 0.01 µM | 0.098 ± 0.004 µM | GI50 (HGC-27 cells): 8.21 ± 0.59 µM; dependence of the effect on cell viability on incubation time (PC-3M-luc cells [8]): higher effects on the cell viability of PC-3M-luc cells could be observed after prolonged incubation time; GI50 (HEK293T cells): 7.7 ± 0.71 µM; effect on colony formation (in words) (PC-3M-luc cells [9]): Colony formation was almost completely prevented; concentration-dependent effect on cell migration (PC-3M-luc cells [5]): concentration-dependent inhibition of migration; c-Myc protein levels (in words) ([10]; 10 μM): completely absent; concentration dependence of c-Myc levels [10]: reduced in a concentration-dependent manner; acetylation levels of α-tubulin [7]: elevated; KRas4a acylation levels (in words) [11]: increased acylation levels of KRas4a compared to DMSO treated cells; IC50 (Sirt2_56-356 [6]): 0.07 ± 0.02 µM; NanoBRET binding in digitonin permeabilized vs untreated cells ([2]; digitonin 50 μg mL−1): None of the tested compounds revealed significant differences in the NanoBRET signals between permeabilized (digitonin) and untreated cells
CC(=O)NCCCCC(NC(=O)OCc1ccccc1)C(=O)Nc1ccc2c(C)cc(=O)oc2c1 (stereo not drawn) [ZMAL, Z-(Ac)Lys-AMC] | – | – | – | – | – | – | – | Km (Sirt2 [12]): 510 ± 95 µM
CCCCCCCCCCCCCC(=O)NCCCCC(NC(=O)OCc1ccccc1)C(=O)Nc1ccc2c(C)cc(=O)oc2c1 (stereo not drawn) [ZMML] | – | – | – | – | – | – | – | Km (Sirt2 [12]): 6.7 ± 1 µM

Further lines, with some results ahead:

IC50 (Sirt1_134-747) | IC50 (Sirt3_118-395) | IC50 (human recombinant HDAC1) | IC50 (human recombinant HDAC6) | IC50 (Sirt2_56-356 [4]) | IC50 (Sirt2_56-356 [3]; [14]) | IC50 [2] | SMILES | further results
> 100 µM | > 100 µM | > 100 µM | > 100 µM | – | – | – | CCCCCCCC(=O)Nc1ncc(Cc2cccc(OCc3cn(CCOC)nn3)c2)s1 [Compound 5] | IC50 (Sirt2_56-356 [3]; Sirt2 Deacet. IC50, mean ± SD): 0.46 ± 0.21 µM; inhibition at 20 µM (Sirt2_56-356 [4]; read-out: Sirt2 Demyr. percentage of inhibition): 23.2%; inhibition at 10 µM (PC-3M-luc cells [5]; Homo sapiens, read-out: migration inhibition): 35%; Sirt2 binding in the FP assay compared to SirReal2 (in words) (Sirt2_56-356 [6]): weaker binding; NanoBRET assay IC50 [2, 13]: did not detect cellular Sirt2 binding
> 100 µM | > 100 µM | > 100 µM | > 100 µM | 3.9 ± 0.2 µM | 0.16 ± 0.02 µM | 1 ± 0.05 µM | Cc1cc(C)nc(SCC(=O)Nc2ncc(Cc3cccc(OCc4cn(Cc5ccccc5C)nn4)c3)s2)n1 [Compound 8] | –

Reference: article PMC8985159 (RSC Chemical Biology, 2022)
